Experimental data published in PMC4075068 (Bioorganic & medicinal chemistry letters, 2014).

Legend:
[1] = tier 1 DMPK panel; format: in vitro ADME; details: compared with 10b
[2] = target: rat mGlu3 (Rattus norvegicus, UniProt P31422); format: cell-based
Procedure, shortened: (§1)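 Kinetic plate-based calcium fluorescence readout in cells expressing mGlu2 or mGlu3. For IC50, the test compound was titrated from 1 nM upward against an EC76 of glutamate at mGlu2 or an EC87 at mGlu3. For mechanism, the test compound was held at several fixed concentrations while glutamate was titrated from 1 nM upward, and shifts in the glutamate curve were assessed. Three independent experiments.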

[3] = tested on: the other mGlus; experiment: mGlu family selectivity screen, fold-shift of glutamate response; format: cell-based; details: 10 μM
Procedure, shortened: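 Fold-shift of glutamate-evoked signaling measured at group I and group III mGlu receptors. Group I receptors read out by calcium response; group III receptors read out by GIRK response.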

[4] = predicted hepatic clearance, rat; format: in vitro ADME
[5] = target: rat mGlu2 (Rattus norvegicus, UniProt P31421); format: cell-based
Chain of rat mGlu2 (P31421 19-872): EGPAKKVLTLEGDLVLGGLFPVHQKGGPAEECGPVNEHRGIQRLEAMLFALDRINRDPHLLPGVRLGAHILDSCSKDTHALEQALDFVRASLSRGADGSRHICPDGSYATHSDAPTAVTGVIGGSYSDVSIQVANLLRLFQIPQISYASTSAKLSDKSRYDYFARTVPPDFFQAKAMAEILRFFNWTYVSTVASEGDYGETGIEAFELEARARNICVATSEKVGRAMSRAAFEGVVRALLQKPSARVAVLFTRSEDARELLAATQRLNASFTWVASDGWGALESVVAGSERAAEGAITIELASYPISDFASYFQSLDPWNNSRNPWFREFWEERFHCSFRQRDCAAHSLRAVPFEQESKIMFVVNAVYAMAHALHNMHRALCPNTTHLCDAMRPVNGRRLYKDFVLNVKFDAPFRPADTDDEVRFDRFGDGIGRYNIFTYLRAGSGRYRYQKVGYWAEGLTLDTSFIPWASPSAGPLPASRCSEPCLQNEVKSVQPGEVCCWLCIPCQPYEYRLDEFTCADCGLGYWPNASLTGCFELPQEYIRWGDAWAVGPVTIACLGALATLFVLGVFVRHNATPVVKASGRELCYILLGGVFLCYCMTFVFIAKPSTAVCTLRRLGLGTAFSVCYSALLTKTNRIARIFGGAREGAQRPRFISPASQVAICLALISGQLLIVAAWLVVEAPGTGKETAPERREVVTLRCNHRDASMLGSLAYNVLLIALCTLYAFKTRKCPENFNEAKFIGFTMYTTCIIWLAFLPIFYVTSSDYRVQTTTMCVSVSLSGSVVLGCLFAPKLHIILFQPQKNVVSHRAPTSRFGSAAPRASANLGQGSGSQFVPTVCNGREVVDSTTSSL
Procedure, shortened: as §1

[6] = predicted hepatic clearance, human; format: in vitro ADME
[7] = target: mGlu2 (Rattus norvegicus, UniProt P31421); experiment: mGlu family selectivity screen, fold-shift of glutamate response; format: cell-based; details: 10 μM
Chain of mGlu2 (P31421 19-872): as above

[8] = target: mGlu3 (Rattus norvegicus, UniProt P31422); experiment: as above; format: cell-based; details: 10 μM
Chain of mGlu3 (P31422 23-879): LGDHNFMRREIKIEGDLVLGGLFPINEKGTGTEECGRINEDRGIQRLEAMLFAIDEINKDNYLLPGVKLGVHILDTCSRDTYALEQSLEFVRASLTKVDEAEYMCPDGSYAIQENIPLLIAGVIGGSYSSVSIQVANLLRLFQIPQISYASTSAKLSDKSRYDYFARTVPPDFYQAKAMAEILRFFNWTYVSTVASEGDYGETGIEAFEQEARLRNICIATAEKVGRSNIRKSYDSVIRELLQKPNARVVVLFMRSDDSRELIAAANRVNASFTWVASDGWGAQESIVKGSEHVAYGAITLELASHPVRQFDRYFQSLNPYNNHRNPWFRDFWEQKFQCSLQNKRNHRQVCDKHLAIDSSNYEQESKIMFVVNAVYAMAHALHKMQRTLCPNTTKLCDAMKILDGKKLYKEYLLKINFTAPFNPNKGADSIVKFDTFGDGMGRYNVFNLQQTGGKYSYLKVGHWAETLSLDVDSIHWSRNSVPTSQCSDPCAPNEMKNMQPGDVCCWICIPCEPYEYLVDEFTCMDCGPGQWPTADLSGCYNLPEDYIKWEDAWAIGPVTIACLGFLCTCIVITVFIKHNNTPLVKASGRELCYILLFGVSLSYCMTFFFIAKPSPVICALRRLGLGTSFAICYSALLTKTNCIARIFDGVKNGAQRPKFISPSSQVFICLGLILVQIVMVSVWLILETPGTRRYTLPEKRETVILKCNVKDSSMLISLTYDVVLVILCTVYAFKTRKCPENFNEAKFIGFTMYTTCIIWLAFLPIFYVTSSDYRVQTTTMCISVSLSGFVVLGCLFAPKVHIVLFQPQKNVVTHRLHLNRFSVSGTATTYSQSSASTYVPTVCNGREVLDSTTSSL

[9] = fixed concentrations against glutamate 1 nM – 30 μM

Chain of rat mGlu3 (P31422 23-879): as above

SMILES | DMPK properties [1] | increase in potency at mGlu3 compared to 7d [2] | mechanism of action at mGlu3 (progressive fold-shift of glutamate response) [2, 9] | effect on responses of the other mGlus to glutamate [3] | predicted clearance CLhep, rat [4] | increase in potency at mGlu2 compared to 7d [5] | mechanism of action at mGlu2 (progressive fold-shift of glutamate response) [5, 9] | predicted clearance CLhep, human [6] | effect on glutamate response at mGlu2 [7] | effect on glutamate response at mGlu3 [8]
Cn1c(=O)c2ccc(-c3cccnc3)cc2n2nc(-c3ccc(F)cc3)cc12 [7ab] | similarly poor DMPK properties | – | – | – | – | – | – | – | – | –
Cn1c(=O)c2ccc(-c3cncnc3)cc2n2nc(-c3ccccc3)cc12 [10b, 4-methyl-2-phenyl-8-(pyrimidin-5-yl)pyrazolo[1,5-a]quinazolin-5(4H)-one] | – | over 2 fold | acting as a NAM | did not alter the responses | 54.7 mL/min/kg | ~3.5 fold | acting as a NAM | 18.7 mL/min/kg | completely blocked the glutamate response | completely blocked the glutamate response
